The text below walks through data of ChEMBL document CHEMBL1134847, “Development of orally active nonpeptidic inhibitors of human neutrophil elastase” (J Med Chem, 2001).

≈ marks a conversion by molar mass, not a printed value.

Series [1] relates to Cricetinae gen. sp. The experiment in a line: Inhibition of HNE-induced lung hemorrhage in hamsters after oral administration followed by intratracheal instillation of HNE (10 U/lung). In kind it is functional. In short, it runs like this: (§1)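 Hamsters (n = 6-10) were dosed orally 1 h before intratracheal instillation of HNE (10 U/lung). The read-out was inhibition of the HNE-induced lung hemorrhage.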

Series [2] relates to Cricetinae gen. sp. Kind of series: (§2) Inhibition of HNE-induced lung hemorrhage in hamsters after oral administration of 30 mg/kg followed by intratracheal instillation of HNE (10 U/lung). In kind it is functional. In short, it runs like this: as §1
Series [3] concerns Cricetinae gen. sp. Described as §2. In kind it is functional, Cricetulus griseus. Put shortly:
as §1

Series [4] can be described thus: Solubility was determined at a pH of 1.2 using first fluid (JP13th). In kind it is physicochemical. The note with it: pH 1.2. In short, it runs like this:
(§3)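 Solubility was measured in μg/mL in four vehicles: JP13th first fluid (pH ca. 1.2), 1/14 M phosphate citrate buffer (pH ca. 4.0), physiological saline (pH ca. 5.5) and 1/14 M phosphate buffer (pH ca. 7.4).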

Series [5] can be described thus: Solubility was determined at a pH of […] using 1/14 M phosphate buffer. The series is classed as physicochemical. The note with it: pH 7.4.
Series [6] can be described thus: Solubility was determined at a pH of 4.0 using 1/14 M phosphate citrate buffer. In kind it is physicochemical. The conditions noted are these: pH 4. Put shortly:
as §3

Series [7] deals with T1, Neutrophil elastase (Homo sapiens, UniProt P08246).
T1 sequence (P08246 whole entry): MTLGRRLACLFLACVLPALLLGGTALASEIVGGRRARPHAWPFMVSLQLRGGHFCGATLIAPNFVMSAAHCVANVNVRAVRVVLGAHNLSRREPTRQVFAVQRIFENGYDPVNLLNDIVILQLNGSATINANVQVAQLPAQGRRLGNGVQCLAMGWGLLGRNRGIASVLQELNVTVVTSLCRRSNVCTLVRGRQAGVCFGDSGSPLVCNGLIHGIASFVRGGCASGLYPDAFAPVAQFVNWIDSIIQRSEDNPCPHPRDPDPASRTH
Kind of series: Binding constant derived from inhibition of elastase catalyzed hydrolysis of synthetic substrate.

Usually ED50 stands for the dose that gives a 50% effect, or the effect in half of the subjects. One may read the inhibition in vivo as the percentage by which the read-out fell short of the control. Read a high inhibition in vivo as strong suppression. What is called solubility is how much of the substance goes into solution per volume. Broadly, the Ki is a dissociation constant, usually derived from enzyme kinetics or from competition with a known ligand.

Consider `CC(C)[C@H](NC(=O)Cn1c(-c2ccccc2)nccc1=O)C(=O)c1nnc(C2(C)CC2)o1`, for which, in series [1], the ED50 is 6.6 mg/kg. As for `CC(C)[C@H](NC(=O)Cn1c(-c2ccc(F)cc2)ncc(N)c1=O)C(=O)c1nnc(C(C)(C)c2ccccc2)o1`, the ED50 in series [1] came to 10 mg/kg.

Consider `CC(C)[C@H](NC(=O)Cn1c(-c2ccccc2)ncc(N)c1=O)C(=O)c1nnc(C2(C)CC2)o1`, for which it took a dose of 11 mg/kg to reach the 50% effect level in series [2] (ED50). `CC(C)[C@H](NC(=O)Cn1c(-c2ccc(F)cc2)nccc1=O)C(=O)c1nnc(C(C)(C)c2ccccc2)o1` came in with an inhibition in vivo at 30 mg/kg in series [2] of 61%.

In the case of `CC(C)[C@H](NC(=O)Cn1c(-c2ccc(F)cc2)ncc(N)c1=O)C(=O)c1nnc(Cc2ccccc2)o1`, the inhibition in vivo at 30 mg/kg in series [2] was 53%. For the compound `CC(C)[C@H](NC(=O)Cn1c(-c2ccc(F)cc2)ncc(N)c1=O)C(=O)c1nnc(-c2ccccc2)o1`, the inhibition in vivo at 30 mg/kg in series [3] amounted to 9%. For `CC(C)[C@H](NC(=O)Cn1c(-c2ccccc2)ncc(N)c1=O)C(=O)c1nnc(C(C)(C)c2ccccc2)o1`, the figures for the solubility in series [4], in series [5] and in series [6] were 0.499 mg/mL (≈ 970 µM), 0.02 mg/mL (≈ 38.9 µM) and 0.026 mg/mL (≈ 50.5 µM), respectively. Further, the ED50 in series [1] was 25 mg/kg. As to `CC(C)[C@H](NC(=O)[C@@H]1CCCN1C(=O)[C@@H](NS(C)(=O)=O)C(C)C)C(=O)c1nnc(C(C)(C)C)o1`, the inhibition in vivo at 30 mg/kg in series [2] came out at 17%. The compound `CC(C)[C@H](NC(=O)Cn1c(-c2ccccc2)nccc1=O)C(=O)c1nnc(C(C)(C)C)o1` yielded an ED50 in series [1] of 4 mg/kg. Take `COc1ccc(-c2nnc(C(=O)[C@@H](NC(=O)Cn3c(-c4ccc(F)cc4)ncc(N)c3=O)C(C)C)o2)cc1`: the inhibition in vivo at 30 mg/kg in series [2] came out at 13%. The same compound displayed an inhibitory constant (Ki) in series [7] of 0.0212 µM.

Regarding `Cc1cccc(Cc2nnc(C(=O)[C@@H](NC(=O)Cn3c(-c4ccc(F)cc4)ncc(N)c3=O)C(C)C)o2)c1`, the 50% effect level in series [1] (ED50) was put at a dose of 13 mg/kg. Consider `CC(C)[C@H](NC(=O)COc1cccc(-c2ccccc2)n1)C(=O)c1nnc(C(C)(C)C)o1`, for which the inhibition in vivo at 30 mg/kg in series [2] stood at 28%. In series [7], the Ki was determined as 4.28 µM.

For the compound `CC(C)C[C@@H]1NC(=O)N(CC(=O)N[C@H](C(=O)c2nnc(C(C)(C)C)o2)C(C)C)C1=O`, in series [2], the inhibition in vivo at 30 mg/kg stood at 0%. In series [3], `CC(C)c1nnc(C(=O)[C@@H](NC(=O)Cn2c(-c3ccc(F)cc3)ncc(N)c2=O)C(C)C)o1` came in with an inhibition in vivo at 30 mg/kg of 79%. For the compound `CC(C)C(NC(=O)Cn1c(-c2ccc(F)cc2)ncc(N)c1=O)C(=O)C(F)(F)F` (centres undefined), the 50% effective dose (ED50) in series [1] worked out at 7.5 mg/kg. Compound `CC(C)[C@H](NC(=O)[C@@H]1Cc2ccccc2N1C(=O)c1c[nH]cn1)C(=O)c1nnc(C(C)(C)C)o1` displayed an inhibition in vivo at 30 mg/kg in series [2] of 81%. In addition, affinity in series [7] was put at a Ki of 0.0797 µM. The compound `CC(C)[C@H](NC(=O)C1Cc2ccccc2CN1C(=O)c1c[nH]cn1)C(=O)c1nnc(C(C)(C)C)o1` (some centres undefined) displayed an inhibition in vivo at 30 mg/kg in series [2] of 29%. In series [7], this compound came in with an inhibition constant Ki of 0.309 µM.
